≈ marks a conversion by molar mass, not a printed value. Calls of active or inactive are those of the source. The rule behind the calls is not given here.
What was measured:
Staphylococcus aureus [1] = test: Antibiofilm activity against Methicillin-resistant Staphylococcus aureus assessed as reduction in number of viable cells at 3 times MIC incubated for 24 hrs; format: functional, organism-based
How it was run: (§1)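 Biofilm eradication: mid-log MRSA at 2 × 10^6 CFU mL-1 grown 48 h to form biofilms, then washed with PBS. Biofilms exposed to compound at MIC, 2× or 3× MIC for 24 h; medium-only control. Biofilms dispersed with trypsin–EDTA, serial 10-fold dilutions plated, colonies counted after 24 h, expressed as log10 CFU mL-1.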

Staphylococcus aureus [2] = test: Antibacterial activity against methicillin-resistant Staphylococcus aureus USA300 assessed as reduction in bacterial growth by broth microdilution method; format: functional
How it was run: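 Twofold serial dilution (microdilution) MIC in lysogeny broth (LB) medium against drug-resistant strains: MRSA USA300, vancomycin-resistant Enterococci, Klebsiella pneumoniae.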

Escherichia coli [3] = test: Antibacterial activity against drug sensitive Escherichia coli DH5alpha assessed as reduction in bacterial growth by broth microdilution method; format: functional
How it was run: (§2)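 MICs were determined by standard twofold serial broth microdilution in lysogeny broth (LB) medium.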

Staphylococcus aureus [4] = test: Antibiofilm activity against Methicillin-resistant Staphylococcus aureus assessed as reduction in number of viable cells at 16 times MIC incubated for 24 hrs; format: functional, organism-based
MCF7 = test: Cytotoxicity against human MCF7 cells assessed as inhibition of cell growth incubated for 24 hrs by MTT assay; format: functional, cell-based; conditions: MCF7, 24 h
How it was run: (§3)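 MTT assay with 24 h exposure of cells to the samples. IC50 is the concentration giving 50% growth inhibition, reported as mean ± S.D. of three independent experiments.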

Escherichia coli [5] = test: Antibiofilm activity against Escherichia coli assessed as reduction in number of viable cells at 8 times MIC incubated for 24 hrs; format: functional, organism-based
Pseudomonas aeruginosa = test: Antibacterial activity against drug sensitive Pseudomonas aeruginosa PAO1 assessed as reduction in bacterial growth by broth microdilution method; format: functional; how it was run: as §2
Staphylococcus aureus [6] = test: Antibacterial activity against methicillin-resistant Staphylococcus aureus assessed as reduction in viable bacterial count measured after 18 hrs; format: functional, organism-based
Staphylococcus aureus [7] = test: Antibacterial activity against methicillin-resistant Staphylococcus aureus infected in Kunming mouse corneal infection model assessed as reduction in viable bacterial count at 3 mg/ml, TOP administered 3 times daily for 1 week; format: functional, organism-based; conditions: time 1.0 weeks
How it was run: (§4)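 Corneal infection model: male and female Kunming mice (~20 g) immunosuppressed with daily i.p. cyclophosphamide for 3 days. Anesthetized with i.p. avertin (400 mg kg-1), corneas abraded and given 20 μL MRSA (6 × 10^7 CFU mL-1). From 24 h post-infection, treated by topical smear three times daily for one week. Controls: 5% glucose and 5% vancomycin. Six mice per group. Corneal viable counts measured.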

[8] = Plasma protein binding in dog assessed as unbound fraction measured after 4 hrs by rapid equilibrium dialysis based LC-MS/MS analysis; format: ADME, cell-free, Canis lupus familiaris
How it was run: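 Rapid equilibrium dialysis of dog plasma against PBS pH 7.4 across an 8000 MWCO membrane. A 10 mM stock was diluted 1:50 with water and added to the plasma side, with sarolaner as control. Plates were shaken for 4 h at 37 °C. Proteins were precipitated with ACN and both chambers quantified by LC-MS/MS. % free = buffer/plasma concentration × 100; % bound = 100 − % free. n = 4.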

Staphylococcus aureus [9] = test: Antibacterial activity against methicillin-resistant Staphylococcus aureus measured for 9 days; format: functional, organism-based; conditions: time 9.0 day
How it was run: (§5)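 Resistance development: MRSA serially subcultured in fresh medium starting from the initial MIC. MIC reassessed every 24 h over 24 days, alongside a reference antibiotic given in twofold dilutions.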

Cell membrane [10] = test: Induction of cell membrane integrity in Escherichia coli assessed as increase in K+ efflux at 3 times MIC by absorption spectrophotometric analysis; format: subcellular
How it was run: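 Mid-log E. coli (6 h culture) was suspended to about 2 × 10^6 CFU mL−1 in 10 mM HEPES pH 7.3 plus 5 mM glucose (1:1). Cells were incubated with 3× MIC at 37 °C for various times, with a PBS control. Supernatant K+ was measured by atomic absorption spectrophotometry. Run in duplicate.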

Staphylococcus aureus [11] = test: Antibacterial activity against methicillin-resistant Staphylococcus aureus assessed as reduction in viable bacterial count at 2 to 4 times MIC measured after 18 hrs; format: functional, organism-based
Staphylococcus aureus [12] = test: Antibacterial activity against methicillin-resistant Staphylococcus aureus assessed as effect on viable bacterial growth measured after 24 hrs; format: functional, organism-based
Cell membrane [13] = test: Induction of cell membrane depolarization in methicillin-resistant Staphylococcus aureus assessed as increase in fluorescence intensity at 3 times of MIC measured up to 15 hrs by DiSC3-5 dye based fluorescence analysis; format: subcellular
How it was run: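 Membrane potential assay. Mid-log MRSA (6 h growth) pelleted and resuspended in 100 mM KCl, 5 mM HEPES (pH 7.3) and 5 mM glucose (1:1:1). Mixed with DiSC3(5) at 8 μM final and preincubated 40 min at 37 °C. Compound added at 3× MIC, water control. Fluorescence read at ex 622 / em 670 nm.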

[14] = Cytotoxicity against human HK-2 cells assessed as inhibition of cell growth incubated for 24 hrs by MTT assay; format: toxicity, cell-based; how it was run: as §3
Staphylococcus aureus [15] = test: Antibacterial activity against methicillin-resistant Staphylococcus aureus measured for 15 days; format: functional, organism-based; conditions: time 15.0 day; how it was run: as §5
Escherichia coli [16] = test: Bactericidal activity against Escherichia coli assessed as inhibition of bacterial growth at 3 times MIC incubated for 24 hrs by time kill assay; format: functional, organism-based
How it was run: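 Time-kill assay: E. coli was precultured for […] at 37 °C and adjusted to about 2 × 10^6 CFU mL−1. It was exposed to 3× MIC at 37 °C with shaking. Samples were taken at 0.5–13 h, serially 10-fold diluted in PBS and plated on Mueller–Hinton agar, and colonies were counted after 24 h at 37 °C. Run in duplicate.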

Staphylococcus aureus [17] = test: Bactericidal activity against methicillin-resistant Staphylococcus aureus at 2 times MIC incubated for 24 hrs by time kill assay; format: functional, organism-based
How it was run: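 Time-kill: MRSA grown 24 h at 37 °C, adjusted to ~2 × 10^6 CFU mL-1, exposed at 2× or 3× MIC with shaking at 37 °C. Aliquots taken at 0.5–13 h, serially diluted 10-fold in PBS, plated on Mueller–Hinton agar, counted after 24 h at 37 °C. Duplicate.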

Staphylococcus aureus [18] = test: Antibacterial activity against methicillin-resistant Staphylococcus aureus infected in Kunming mouse corneal infection model assessed as reduction in viable bacterial count at 6 mg/ml, TOP administered 3 times daily for 1 week; format: functional, organism-based; conditions: time 1.0 weeks; how it was run: as §4
Staphylococcus aureus [19] = test: Antibiofilm activity against Methicillin-resistant Staphylococcus aureus assessed as reduction in number of viable cells at 2 times MIC incubated for 24 hrs; format: functional, organism-based; how it was run: as §1
Cell membrane [20] = test: Induction of cell membrane permeabilization in methicillin-resistant Staphylococcus aureus assessed as increase in fluorescence intensity at 3 times MIC incubated for 8 hrs by PI staining based confocal laser scanning microscopic analysis; format: subcellular
How it was run: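 Log-phase MRSA washed in PBS (10 mM, pH 7.2) and resuspended at 2 × 10^6 CFU mL-1 (OD600 0.2–0.4). Treated at 3× MIC for 8 h at 37 °C, PBS control. Stained with SYTO 9/propidium iodide 30 min in the dark, imaged by confocal laser scanning microscopy. Duplicate.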

Staphylococcus aureus [21] = test: Bactericidal activity against methicillin-resistant Staphylococcus aureus assessed as reduction in colony forming unit at 3 times MIC […] by time kill assay; format: functional
Escherichia coli [22] = test: Bactericidal activity against Escherichia coli at 2 to 3 times MIC incubated for 24 hrs by time kill assay; format: functional, organism-based

Q: With `CC(C)(C)c1ccc(CCNc2nc3ccccc3nc2N)cc1` as the molecule, how does the Activity (Staphylococcus aureus [1]) read?
A: Active

Q: What about the MIC (Staphylococcus aureus [2]) of the same molecule?
A: 8 µg/mL (≈ 25 µM)

Q: And the MIC (Escherichia coli [3])?
A: 4 µg/mL (≈ 12.5 µM)

Q: And the Activity (Staphylococcus aureus [4])?
A: Active

Q: And the IC50 (MCF7)?
A: 72.5 µg/mL (≈ 226 µM)

Q: And the Activity (Escherichia coli [5])?
A: Active

Q: What about the MIC (Pseudomonas aeruginosa) of the same molecule?
A: 64 µg/mL (≈ 200 µM)

Q: What about the Activity (Staphylococcus aureus [6]) of the same molecule?
A: Dose-dependent-effect

Q: What about the Activity (Staphylococcus aureus [7]) of the same molecule?
A: inactive

Q: What about the fraction unbound at 4 h [8] of the same molecule?
A: 0.0731

Q: What about the Activity (Staphylococcus aureus [9]) of the same molecule?
A: Active

Q: And the Activity (Cell membrane [10])?
A: Active

Q: What about the Activity (Staphylococcus aureus [11]) of the same molecule?
A: Active

Q: What about the Activity (Staphylococcus aureus [12]) of the same molecule?
A: Active

Q: And the Activity (Cell membrane [13])?
A: Active

Q: What about the IC50 at 24 h [14] of the same molecule?
A: 146 µg/mL (≈ 454 µM)

Q: What about the Activity (Staphylococcus aureus [15]) of the same molecule?
A: Active

Q: What about the Activity (Escherichia coli [16]) of the same molecule?
A: Active

Q: And the Activity (Staphylococcus aureus [17])?
A: inactive

Q: What about the Activity (Staphylococcus aureus [18]) of the same molecule?
A: Active

Q: And the Activity (Staphylococcus aureus [19])?
A: Active

Q: And the Activity (Cell membrane [20])?
A: inactive

Q: And the Activity (Staphylococcus aureus [21])?
A: >6 log10CFU/ml

Q: What about the Activity (Escherichia coli [22]) of the same molecule?
A: inactive

From ChEMBL document CHEMBL6177922, “Antibacterial activity of the structurally novel C-2 amine-substituted analogues based on quinoxaline” (RSC Med Chem, 2025)
